Test results reported in PMC7114156 (Antiviral Research, 2009).
Several values for one entry are separate records, joined by “and”; a condition that tells them apart may be missing. Equal entries are not always repeated. Entries after “also recorded” stand apart in the source; their conditions may differ.

How the values were obtained:
[1] = Bone marrow toxicity assay, granulocyte/macrophage progenitors; format: cell-based; conditions: human, granulocyte/macrophage bone marrow progenitor cells
EBV = experiment: Lytic replication of EBV induced by sodium butyrate and PMA in P3HR1 cells; format: cell-based
SV40 strain Pa-57 = experiment: SV40 assay: SV40 replication in Vero cells, viral DNA by qPCR; format: cell-based; conditions: ratio proportional to viral DNA per cell
How it was run: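 Vero cells at 2 × 10^4 cells/well were allowed to adhere for 4 h. They were infected with SV40 strain Pa-57 at MOI 0.1 for 2 h. Inoculum was removed and test compound added at 100 to 0.003 μM for 3 days. SV40 DNA was read by qPCR, and growth by MTS in parallel on uninfected cells. The SV40 DNA/MTS ratio was expressed as % of untreated control.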

W12 20861 = experiment: Growth of W12 20861; format: cell-based, human; conditions: 72 h
How it was run: (§1)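 Cell lines carrying integrated viral genomes were plated in 96-well plates in medium with test compound. Growth was read by ATP luminescence (CellTiter-Glo) for HEK293 and WI38 VA13, and by MTS reduction (A490 after 2 h at 37 °C) for Namalwa, W12 20861, SiHa, Caski and HeLa. K and Imax came from a fit to a modified Hill equation.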

HSV-1 = HSV-1 infection in Vero cells; format: cell-based
HPV = experiment: Viral DNA levels in the three HPV-infected cell lines; format: cell-based; conditions: read-out: K values, viral DNA levels
B-LCL 5/2/1 = experiment: Growth of B-LCL 5/2/1; format: cell-based, human
W12-20850 cells = experiment: Growth of W12-20850 cells, MTS; format: cell-based, human
How it was run: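 For the time course, test compound was added at time zero to cells growing in 96-well plates. Growth was followed as rate of MTS reduction over 3 days from day zero, with untreated controls alongside.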

[2] = Growth of resting B cells, CTG; format: cell-based; conditions: human
How it was run: (§2)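 Primary cells were plated in 96-well plates with serial dilutions of test compound, 3 nM to 100 μM, for 72 h at 37 °C. Read-out was CTG for resting B and CD4 T cells and MTS for PBMC, WI38 and HUVEC. Purity was 90–95% for B cells and 97% for CD4 cells. Activated PBMCs were stimulated with phytohemagglutinin plus IL2.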

immortalized cell lines = experiment: Growth of immortalized cell lines; format: cell-based
[3] = tested on: cell lines immortalized by non-viral transformation events; experiment: Growth of cell lines immortalized by non-viral transformation events; format: cell-based; conditions: Homo sapiens, read-out: Median effect concentrations, range
How it was run: (§3)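 Cells were plated in 96-well plates in medium holding serial dilutions of test compound, 1 nM to 10 μM, with DMSO ≤1% (v/v) final. Growth was read by MTS after 72 h at 37 °C: 2 h with reagent plus phenazine methosulfate, then A490. K and Imax came from a fit to a modified Hill equation. Vero cells are African Green monkey.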

U937 = experiment: Growth of U937, MTS; format: cell-based, human
How it was run: as §3

HPV-16 = experiment: HPV DNA by qPCR in HKC/HPV16 cells; format: cell-based
SiHa = experiment: Growth of SiHa; format: cell-based, human; conditions: 72 h
How it was run: as §1

HFF cells = experiment: Growth of uninfected HFF cells; format: cell-based, human
[4] = Growth of uninfected HFF cells; format: cell-based, human; conditions: human, HFF cells (fibroblasts)
Huh7 = experiment: Growth of Huh7, MTS; format: cell-based, human
How it was run: as §3

[5] = Growth of activated PBMC, MTS; format: cell-based; conditions: human, activated PBMCs
How it was run: as §2

HPV-31 = experiment: HPV DNA by qPCR in CIN612 cells; format: cell-based
HeLa = experiment: Growth of HeLa; format: cell-based, human; conditions: 72 h
How it was run: as §1

Jurkat = experiment: Growth of Jurkat, MTS; format: cell-based, human; conditions: 72 h
How it was run: as §3

adenovirus type 5 = experiment: Adenovirus assay: adenovirus-5 replication in HFF cells, viral DNA by qPCR; format: cell-based; conditions: Ad5 in HFF cells, MOI 3, 72 h
IM9 cells = experiment: Growth of IM9 cell line; format: cell-based, human
[6] = Growth of resting CD4 T cells, CTG; format: cell-based; conditions: human
How it was run: as §2

IFIT1 promoter = experiment: Luciferase assay, luciferase under control of the IFIT1 promoter in HEK293 cells; format: cell-based, human; conditions: 10 and 30 nM, over a 48-h period
HIV-1 = HIV-1 infection in PBMCs; format: cell-based
HKC/HPV16 cells = experiment: Growth of HKC/HPV16 cells, MTS; format: cell-based, human
primary cells = experiment: Growth of primary cells; format: cell-based, human; conditions: at concentrations below 1 μM
[7] = Growth of WI38 fibroblasts, MTS; format: cell-based; conditions: human
How it was run: as §2

[8] = Homo sapiens, read-out: K, Growth, MTS
[9] = concentration range 1 nM to 100 μM

SMILES: O=C(N[C@@H]1CCCc2c1[nH]c1ccc(Cl)cc21)c1ccccn1 [GSK983, N-[(1R)-6-Chloro-2,3,4,9-tetrahydro-1H-carbazol-1-yl]-2-pyridinecarboxamide]
- CC50 [1]: 160000 nM
- Susceptibility of lytic replication of EBV (EBV; at concentrations below 1 μM): not susceptible
- Inhibition of lytic replication of EBV below 10 μM (EBV; below 10 μM, data not shown): No significant inhibition
- Inhibition of lytic replication of EBV (EBV; induced by sodium butyrate and PMA in P3HR1 cells, data not shown): did not inhibit
- Imax for reduction of the ratio SV40 DNA / MTS activity of Vero cells (SV40 strain Pa-57): 79 ± 2%
- K for reduction of the ratio SV40 DNA / MTS activity of Vero cells (SV40 strain Pa-57): 12 ± 2 nM
- EC50 (W12 20861; [8]): 25 ± 9 nM
- Imax, Growth, MTS (W12 20861; W12 20861, HPV16 integrated): 35 ± 2.8%
- Susceptibility of HSV-1 (HSV-1; at concentrations below 1 μM): not susceptible
- Inhibition of HSV-1 infection in Vero cells (HSV-1; [9]): 50% inhibition in the micromolar range
- EC50 (HPV): 2 to 5 nM
- Selectivity index (B-LCL 5/2/1; B-LCL 5/2/1 (EBV) vs activated B cell): >700 ± 15
- Imax, cell line growth (B-LCL 5/2/1; B-LCL 5/2/1 (EBV), CTG, 72 h): 93 ± 1%
- EC50 (B-LCL 5/2/1; Homo sapiens, 72 h, read-out: K, cell line growth): 14 ± 0.3 nM
- EC50 (W12-20850 cells; Homo sapiens, W12-20850, 96 h, read-out: K, Growth, MTS): 11 ± 2 nM
- Outcome of growth inhibition over time (W12-20850 cells; W12, 3 days, rate of MTS reduction): cytostasis
- Imax, Growth, MTS (W12-20850 cells; W12-20850, 4 days): 60% and 60 ± 7%
- CC50 at 72 h [2]: > 10000 nM
- Selectivity index (immortalized cell lines; EBV and HTLV-1 viral-immortalized cell lines vs related primary cells): approximately 1000
- Time after addition of the compound until reduction in growth rate (immortalized cell lines; W12, U937 and IM9 growth curves): approximately 24 h
- Concentrations at which apoptosis or cytostasis is induced (immortalized cell lines; depending on the cell line): over 20 nM
- EC50 (immortalized cell lines; read-out: EC50 values, growth of cell lines immortalized by HTLV-1, EBV, HPV, SV40 and Ad-5): 10 to 40 nM
- EC50 [3]: 10 to 50 nM
- EC50 (U937; Homo sapiens, U-937, 72 h, read-out: K, growth, MTS): 26 ± 4 nM
- Outcome of growth inhibition over time (U937; U937, 3 days, rate of MTS reduction): cytostasis
- Imax, Growth, MTS (U937; U937, monocyte, 72 h): 55 ± 2%
- Imax, HPV DNA, qPCR (HPV-16; HKC/HPV16, HPV type 16): 89 ± 2%
- Selectivity index (HPV-16; HPV DNA qPCR in HKC/HPV16 vs HKC): 18,000 ± 5,600
- EC50 (HPV-16; Human papillomavirus 16, read-out: K, HPV DNA, qPCR): 2.2 ± 0.2 nM
- Imax, Growth, MTS (SiHa; HPV16 integrated): 39 ± 1.6%
- EC50 (SiHa; [8]): 37 ± 6 nM
- K, uninfected host cell growth, MTS (HFF cells; HFF, this experiment (Fig. 2), K ∼ CC50): 35,500 nM
- Growth of the uninfected HFF, as measured by MTS (HFF cells; at concentrations below one micromolar): not inhibited
- CC50 at 72 h [4]: 55000 nM
- EC50 (Huh7; Homo sapiens, Huh-7, 72 h, read-out: K, growth, MTS): 41 ± 10 nM
- Imax, Growth, MTS (Huh7; Huh7, liver epithelial, 72 h): 26 ± 1%
- CC50 at 72 h [5]: 224000 nM
- Imax, HPV DNA, qPCR (HPV-31; CIN612, HPV type 31): 86 ± 1%
- Selectivity index (HPV-31; HPV DNA qPCR in CIN612 vs HKC): 16,600 ± 5,000
- EC50 (HPV-31; read-out: K, HPV DNA, qPCR): 2.4 ± 0.1 nM
- Imax, Growth, MTS (HeLa; HPV 18 integrated): 50 ± 0.8%
- EC50 (HeLa; [8]): 20 ± 2 nM
- EC50 (Jurkat; Homo sapiens, read-out: K, growth, MTS): 52 ± 3 nM
- Imax, Growth, MTS (Jurkat; T lymphoblast): 51 ± 1%
- Imax, viral DNA by qPCR (adenovirus type 5): 100%
- EC50 (IM9 cells; Homo sapiens, IM-9, 72 h, read-out: K, cell line growth): 16 ± 2 nM
- Selectivity index (IM9 cells; IM9 (EBV) vs activated B cell): >620 ± 80
- Outcome of growth inhibition over time (IM9 cells; IM9, 3 days, higher concentrations): cell death
- CC50 at 72 h [6]: 60000 nM
- Induction of luciferase under control of the IFIT1 promoter (IFIT1 promoter): Strong induction
- Susceptibility of HIV (HIV-1; at concentrations below 1 μM): not susceptible
- Inhibition of HIV-1 infection in PBMCs (HIV-1; [9]): 50% inhibition in the micromolar range
- Imax, Growth, MTS (HKC/HPV16 cells; HKC/HPV16): 59 ± 1%
- EC50 (HKC/HPV16 cells; [8]): 3 ± 0.4 nM
- Inhibition of growth of primary cell types (primary cells): None of the primary cell types tested was significantly inhibited; also recorded: does not impact the growth
- CC50 at 72 h [7]: 90000 nM
